# In ChEMBL document CHEMBL4038284, “Synthesis of novel quinoline-based 4,5-dihydro-1H-pyrazoles as potential anticancer, antifungal, antibacterial and antiprotozoal agents” (Eur J Med Chem, 2017):
# What was measured:
# Format in all cases: functional
# MOLT-4 = test: Growth inhibition of human MOLT4 cells incubated for 48 hrs by sulforhodamine B assay; settings: MOLT-4, 48 h; for CC50: read-out: LC50 (the source's name)
# Outline: (§1)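 NCI 60-line screen. Cells in RPMI-1640 with 5% FBS and 2 mM L-glutamine, preincubated 24 h, then time-zero plates TCA-fixed. Compounds from DMSO stocks given at five final concentrations (100, 10, 1.0, 0.1, 0.01 µM) for 48 h at 37 °C, 5% CO2. Cells fixed with 10% TCA, SRB-stained, read at 515 nm. GI50 is the concentration giving 50% lower net protein increase versus control.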
# RPMI-8226 = test: Growth inhibition of human RPMI8226 cells incubated for 48 hrs by sulforhodamine B assay; settings: RPMI-8226, 48 h; for CC50: read-out: LC50 (the source's name); outline: as §1
# EKVX = test: Growth inhibition of human EKVX cells incubated for 48 hrs by sulforhodamine B assay
# Outline: (§2)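 NCI five-dose SRB assay (100, 10, 1.0, 0.1, 0.01 µM) with 48 h exposure in RPMI-1640 with 5% FBS and 2 mM L-glutamine. Cells fixed with TCA and stained with SRB, read at 515 nm. GI50 is the concentration where [(Ti−Tz)/(C−Tz)]×100 = 50.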
# HOP-92 = test: Growth inhibition of human HOP92 cells incubated for 48 hrs by sulforhodamine B assay; settings: HOP-92, 48 h
# Outline: (§3)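 Five-dose NCI SRB assay at 100, 10, 1.0, 0.1 and 0.01 μM for 48 h at 37 °C, 5% CO2. Medium was RPMI-1640 with 5% FBS and 2 mM glutamine. Time-zero plates were TCA-fixed at compound addition, A515 read after SRB staining. GI50 was solved from [(Ti−Tz)/(C−Tz)]×100 = 50. Values beyond the tested range are given as > or <.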
# NCI-H226 = test: Growth inhibition of human NCI-H226 cells incubated for 48 hrs by sulforhodamine B assay; settings: NCI-H226, 48 h; for CC50: read-out: LC50 (the source's name); outline: as §1
# NCI-H23 = test: Growth inhibition of human NCI-H23 cells incubated for 48 hrs by sulforhodamine B assay; settings: NCI-H23, 48 h; for CC50: read-out: LC50 (the source's name); outline: as §3
# COLO 205 = test: Growth inhibition of human COLO205 cells incubated for 48 hrs by sulforhodamine B assay; settings: COLO 205, 48 h; for CC50: read-out: LC50 (the source's name); outline: as §2
# HCT-116 = test: Growth inhibition of human HCT116 cells incubated for 48 hrs by sulforhodamine B assay; settings: HCT-116, 48 h; outline: as §2
# HCT-15 = test: Growth inhibition of human HCT15 cells incubated for 48 hrs by sulforhodamine B assay; settings: HCT-15, 48 h; outline: as §1
# HT-29 = test: Growth inhibition of human HT-29 cells incubated for 48 hrs by sulforhodamine B assay; settings: HT-29, 48 h; outline: as §3
# SW-620 = test: Growth inhibition of human SW620 cells incubated for 48 hrs by sulforhodamine B assay; settings: SW-620, 48 h; for CC50: read-out: LC50 (the source's name)
# Outline: (§4)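 NCI-60 panel cells grown in RPMI-1640 with 5% FBS and 2 mM L-glutamine, preincubated 24 h at 37 °C/5% CO2. Time-zero plates were TCA-fixed at compound addition. DMSO stocks were diluted in medium and tested at five final concentrations (100, 10, 1.0, 0.1, 0.01 µM) for 48 h. Cells were TCA-fixed, stained with SRB and read at 515 nm. GI50 = 50% lower net protein increase versus control.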
# SF-295 = test: Growth inhibition of human SF295 cells incubated for 48 hrs by sulforhodamine B assay; settings: SF-295, 48 h; for CC50: read-out: LC50 (the source's name); outline: as §3
# SNB-19 = test: Growth inhibition of human SNB19 cells incubated for 48 hrs by sulforhodamine B assay; settings: SNB-19, 48 h; for CC50: read-out: LC50 (the source's name); outline: as §4
# U-251 = test: Growth inhibition of human U251 cells incubated for 48 hrs by sulforhodamine B assay; settings: U-251, 48 h; for CC50: read-out: LC50 (the source's name); outline: as §4
# Malme-3M = test: Growth inhibition of human MALME-3M cells incubated for 48 hrs by sulforhodamine B assay; settings: for CC50: read-out: LC50 (the source's name); outline: as §3
# M14 = test: Growth inhibition of human M14 cells incubated for 48 hrs by sulforhodamine B assay; settings: M14, 48 h; outline: as §3
# MDA-MB-435 = test: Growth inhibition of human MDA-MB-435 cells incubated for 48 hrs by sulforhodamine B assay; settings: MDA-MB-435, 48 h; outline: as §3
# SK-MEL-28 = test: Growth inhibition of human SK-MEL-28 cells incubated for 48 hrs by sulforhodamine B assay; settings: SK-MEL-28, 48 h; for CC50: read-out: LC50 (the source's name); outline: as §4
# UACC-62 = test: Growth inhibition of human UACC62 cells incubated for 48 hrs by sulforhodamine B assay; settings: UACC-62, 48 h; for CC50: read-out: LC50 (the source's name); outline: as §1
# IGROV-1 = test: Growth inhibition of human IGROV1 cells incubated for 48 hrs by sulforhodamine B assay; settings: IGROV-1, 48 h; for CC50: read-out: LC50 (the source's name); outline: as §1
# OVCAR-4 = test: Growth inhibition of human OVCAR4 cells incubated for 48 hrs by sulforhodamine B assay; settings: OVCAR-4, 48 h; for CC50: read-out: LC50 (the source's name); outline: as §3
# OVCAR-8 = test: Growth inhibition of human OVCAR8 cells incubated for 48 hrs by sulforhodamine B assay; settings: OVCAR-8, 48 h; outline: as §3
# NCI/ADR-RES = test: Growth inhibition of human NCI/ADR-RES cells incubated for 48 hrs by sulforhodamine B assay; settings: for CC50: read-out: LC50 (the source's name); outline: as §1
# SK-OV-3 = test: Growth inhibition of human SKOV3 cells incubated for 48 hrs by sulforhodamine B assay; settings: SK-OV-3, 48 h; for CC50: read-out: LC50 (the source's name); outline: as §1
# A498 = test: Growth inhibition of human A498 cells incubated for 48 hrs by sulforhodamine B assay; settings: A498, 48 h; for CC50: read-out: LC50 (the source's name); outline: as §1
# SN12C = test: Growth inhibition of human SN12C cells incubated for 48 hrs by sulforhodamine B assay; outline: as §4
# TK-10 = test: Growth inhibition of human TK10 cells incubated for 48 hrs by sulforhodamine B assay; settings: TK-10, 48 h; for CC50: read-out: LC50 (the source's name); outline: as §1
# UO-31 = test: Growth inhibition of human UO31 cells incubated for 48 hrs by sulforhodamine B assay; settings: UO-31, 48 h; for CC50: read-out: LC50 (the source's name); outline: as §4
# DU-145 = test: Growth inhibition of human DU145 cells incubated for 48 hrs by sulforhodamine B assay; settings: DU-145, 48 h; outline: as §2
# MCF7 = test: Growth inhibition of human MCF7 cells incubated for 48 hrs by sulforhodamine B assay; settings: MCF7, 48 h; for CC50: read-out: LC50 (the source's name); outline: as §1
# BT-549 = test: Growth inhibition of human BT549 cells incubated for 48 hrs by sulforhodamine B assay; settings: BT-549, 48 h; for CC50: read-out: LC50 (the source's name); outline: as §2
# [1] = read-out: LC50 (the source's name)
compound,measurement,setting,value
O=CN1N=C(c2ccc(Cl)cc2)CC1c1cccc(Nc2ccnc3cc(Cl)ccc23)c1 (stereo not drawn),GI50,MOLT-4,1130 nM
same,CC50,MOLT-4,> 100000 nM
same,GI50,RPMI-8226,610 nM
same,CC50,RPMI-8226,> 100000 nM
same,GI50,EKVX,1590 nM
same,LC50,EKVX,> 100000 nM
same,GI50,HOP-92,1450 nM
same,LC50 (concentration giving 50% net cell kill),HOP-92,> 100000 nM
same,GI50,NCI-H226,1870 nM
same,CC50,NCI-H226,> 100000 nM
same,GI50,NCI-H23,1070 nM
same,CC50,NCI-H23,> 100000 nM
same,GI50,COLO 205,1430 nM
same,CC50,COLO 205,21400 nM
same,GI50,HCT-116,1200 nM
same,LC50 (concentration killing 50% of cells),HCT-116,17200 nM
same,GI50,HCT-15,1360 nM
same,CC50,HCT-15; [1],> 100000 nM
same,GI50,HT-29,1280 nM
same,LC50,HT-29,56400 nM
same,GI50,SW-620,1610 nM
same,CC50,SW-620,> 100000 nM
same,GI50,SF-295,500 nM
same,CC50,SF-295,> 100000 nM
same,GI50,SNB-19,4190 nM
same,CC50,SNB-19,> 100000 nM
same,GI50,U-251,2470 nM
same,CC50,U-251,53900 nM
same,GI50,Malme-3M,1270 nM
same,CC50,Malme-3M,76600 nM
same,GI50,M14,1550 nM
same,CC50,M14; [1],> 100000 nM
same,GI50,MDA-MB-435,380 nM
same,CC50,MDA-MB-435; [1],> 100000 nM
same,GI50,SK-MEL-28,3150 nM
same,CC50,SK-MEL-28,> 100000 nM
same,GI50,UACC-62,1140 nM
same,CC50,UACC-62,87800 nM
same,GI50,IGROV-1,1440 nM
same,CC50,IGROV-1,> 100000 nM
same,GI50,OVCAR-4,640 nM
same,CC50,OVCAR-4,79800 nM
same,GI50,OVCAR-8,1920 nM
same,LC50 (concentration causing 50% net cell kill),OVCAR-8,> 100000 nM
same,GI50,NCI/ADR-RES,780 nM
same,CC50,NCI/ADR-RES,> 100000 nM
same,GI50,SK-OV-3,2900 nM
same,CC50,SK-OV-3,> 100000 nM
same,GI50,A498,980 nM
same,CC50,A498,> 100000 nM
same,GI50,SN12C,3990 nM
same,CC50,SN12C; [1],> 100000 nM
same,GI50,TK-10,2340 nM
same,CC50,TK-10,> 100000 nM
same,GI50,UO-31,1700 nM
same,CC50,UO-31,> 100000 nM
same,GI50,DU-145,2800 nM
same,CC50,DU-145; [1],> 100000 nM
same,GI50,MCF7,870 nM
same,CC50,MCF7,> 100000 nM
same,GI50,BT-549,1780 nM
same,CC50,BT-549,> 100000 nM
COc1cc(C(=O)/C=C/c2cccc(Nc3ccnc4cc(Cl)ccc34)c2)cc(OC)c1OC,GI50,MOLT-4,1790 nM
same,CC50,MOLT-4,> 100000 nM
same,GI50,RPMI-8226,310 nM
same,CC50,RPMI-8226,> 100000 nM
same,GI50,EKVX,1620 nM
same,GI50,HOP-92,1470 nM
same,LC50 (concentration giving 50% net cell kill),HOP-92,> 100000 nM
same,GI50,NCI-H226,1270 nM
same,CC50,NCI-H226,6850 nM
same,GI50,NCI-H23,1670 nM
same,CC50,NCI-H23,8100 nM
same,GI50,COLO 205,1340 nM
same,CC50,COLO 205,> 100000 nM
same,GI50,HCT-116,350 nM
same,LC50 (concentration killing 50% of cells),HCT-116,3980 nM
same,GI50,HCT-15,520 nM
same,GI50,HT-29,320 nM
same,LC50,HT-29,5510 nM
same,GI50,SW-620,450 nM
same,CC50,SW-620,> 100000 nM
same,GI50,SF-295,1420 nM
same,CC50,SF-295,6470 nM
same,GI50,SNB-19,1180 nM
same,CC50,SNB-19,5080 nM
same,GI50,U-251,910 nM
same,CC50,U-251,5190 nM
same,GI50,Malme-3M,1460 nM
same,CC50,Malme-3M,7800 nM
same,GI50,M14,1410 nM
same,GI50,MDA-MB-435,470 nM
same,GI50,SK-MEL-28,1510 nM
same,CC50,SK-MEL-28,5980 nM
same,GI50,UACC-62,1030 nM
same,CC50,UACC-62,5400 nM
same,GI50,IGROV-1,1320 nM
same,CC50,IGROV-1,> 100000 nM
same,GI50,OVCAR-4,1260 nM
same,CC50,OVCAR-4,5260 nM
same,GI50,OVCAR-8,520 nM
same,LC50 (concentration causing 50% net cell kill),OVCAR-8,7070 nM
same,GI50,NCI/ADR-RES,410 nM
same,CC50,NCI/ADR-RES,> 100000 nM
same,GI50,SK-OV-3,1940 nM
same,CC50,SK-OV-3,2610 nM
same,GI50,A498,1540 nM
same,CC50,A498,> 100000 nM
same,GI50,SN12C,1160 nM
same,GI50,TK-10,1450 nM
same,CC50,TK-10,6110 nM
same,GI50,UO-31,570 nM
same,CC50,UO-31,4420 nM
same,GI50,DU-145,1460 nM
same,GI50,MCF7,610 nM
same,CC50,MCF7,5240 nM
same,GI50,BT-549,1230 nM
same,CC50,BT-549,6590 nM
